Published values pooled from the literature.
Lines come from different studies, so protocols differ.
MALT1: Mucosa-associated lymphoid tissue lymphoma translocation protein 1 (MALT1, Homo sapiens, UniProt Q9UDY8)
EDNRA: Endothelin-1 receptor (EDNRA, Homo sapiens, UniProt P25101)
PDE5A: cGMP-specific 3',5'-cyclic phosphodiesterase (PDE5A, Homo sapiens, UniProt O76074)

CC(C)=CCC[C@]1(C)C=Cc2c(O)c3c(c(CC=C(C)C)c2O1)O[C@]12C(=C[C@@H]4C[C@H]1C(C)(C)O[C@@]2(C/C=C(/C)C(=O)O)C4=O)C3=O
inhibition (Histone-lysine N-methyltransferase EHMT1 (EHMT1, Homo sapiens, UniProt Q9H9B1); cell-free assay; 10 µM): -8%

Cn1cc(-c2cccc(N3CCc4c(sc5c4CC(C)(C)C5)C3=O)c2CO)cc(Nc2ccncn2)c1=O
inhibition (Phosphatidylinositol 4-phosphate 3-kinase C2 domain-containing subunit beta (PIK3C2B, Homo sapiens, UniProt O00750); enzyme activity; inhibitor; 1 µM): -3%

CC(C)Cn1cnc2c(N)nc3ccccc3c21
inhibition (Sigma non-opioid intracellular receptor 1 (SIGMAR1, Homo sapiens, UniProt Q99720); ligand displacement; radioligand; 10 µM): 15%

N=C(N)c1ccc2cc(OC(=O)c3ccc(N=C(N)N)cc3)ccc2c1
inhibition (MALT1; enzyme activity; inhibitor; 10 µM): 49%

O=C(Nc1cccnn1)N1CCN([C@@H]2CCOc3cc(C(F)(F)F)ccc32)CC1
inhibition (Histamine H4 receptor (HRH4, Homo sapiens, UniProt Q9H3N8); cell-free assay; 20 µM): 4%

CC(C)[C@H](NC(=O)OCc1ccccc1)C(=O)N[C@@H](CCCN=C(N)N)C(=O)N1CCC[C@H]1C(=O)N[C@@H](CCCN=C(N)N)C(=O)CF
inhibition (MALT1; enzyme activity; inhibitor; 0.1 µM): 97%

Cn1cc(-c2cc(F)cc(N3CCn4c(cc5c4CCCC5)C3=O)c2CO)cc(Nc2ccc(N3CCN(C4COC4)CC3)cn2)c1=O
inhibition (Sphingosine kinase 1 (SPHK1, Homo sapiens, UniProt Q9NYA1); enzyme activity; inhibitor; 0.1 µM): 4%

CC(C)N1CCC[C@H]1CNC(=O)c1cn(C2CCCC2)c(=O)c2c1c1ccccc1n2C
inhibition (EDNRA; ligand displacement; radioligand; 10 µM): 11%

C#Cc1n[nH]c2c(-c3cn(C(C)c4ccccn4)c(=O)[nH]c3=O)cc(F)cc12 (stereo not drawn)
inhibition (Aurora kinase B (AURKB, Homo sapiens, UniProt Q96GD4); enzyme activity; inhibitor; 1 µM): 6.7%

COCc1c(-c2cc3cc(C)cc(OC)c3s2)c2c(N)ncnn2c1CN1CCNC(=O)C1
inhibition (EDNRA; ligand displacement; radioligand; 10 µM): 12%

CN(CCN1CCC(OC(=O)Nc2ccccc2-c2ccccc2)CC1)C(=O)c1ccc(CN2CCC(C(N)=O)CC2)cc1
inhibition (PDE5A; enzyme activity; inhibitor; 1 µM): 0%

C[C@H](C(=O)N[C@H]1COc2ccccc2[C@@H]1S(C)(=O)=O)c1ccc(F)cc1
inhibition (PDE5A; enzyme activity; inhibitor; 10 µM): -5%

COc1ccc(S(=O)(=O)N2CCCCC2)cc1C
inhibition (EDNRA; ligand displacement; radioligand; 10 µM): < 30%

[H]/N=C(/N)c1ccc(NCc2nc3cc(C(=O)N(CCC(=O)O)c4ccccn4)ccc3n2C)cc1
inhibition (Vitamin K-dependent protein C (PROC, Homo sapiens, UniProt P04070); enzyme activity; inhibitor; 2 µM): 43%

COc1cc(Nc2ncc(F)c(Nc3ccc4c(n3)NC(=O)C(C)(C)O4)n2)cc(OC)c1OC
inhibition (Serine/threonine-protein kinase VRK2 (VRK2, Homo sapiens, UniProt Q86Y07); binding; 10 µM): 0%

Clc1ccc2c(C3CCN(CCc4c[nH]c5ccccc45)CC3)c[nH]c2c1
inhibition (EDNRA; ligand displacement; radioligand; 10 µM): -12%

OC[C@@]12C[C@@H]1[C@@H](n1cnc3c(NC(C4CCCC4)C4CCCC4)nc(Cl)nc31)[C@H](O)[C@@H]2O
inhibition (5-hydroxytryptamine receptor 2A (HTR2A, Homo sapiens, UniProt P28223); ligand displacement; radioligand; 10 µM): 22%

CN(C)C(=O)COC(=O)Cc1ccc(OC(=O)c2ccc(NC(=N)N)cc2)cc1
inhibition (Caspase-6 (CASP6, Homo sapiens, UniProt P55212); enzyme activity; inhibitor; 10 µM): 3%

Cc1ncc(C)n2nc(/C=C/c3nc(N4CCCC4)cc(N4CCOCC4)n3)nc12
inhibition (PDE5A; enzyme activity; inhibitor; 10 µM): 38%

CCOC(=O)c1ccc(OC(=O)CCCCCNC(=N)N)cc1
inhibition (MALT1; enzyme activity; inhibitor; 10 µM): 46%

CCN(CC)CCCC[C@H](NC(=O)[C@H](CC(C)C)NC(=O)[C@H](C)NC(=O)[C@H](Cc1ccccc1)NC(=O)c1ccc(C(C)(C)C)cc1)C(=O)N[C@@H](CO)C(=O)OC
inhibition (Cannabinoid receptor 1 (CNR1, Homo sapiens, UniProt P21554); ligand displacement; radioligand; 10 µM): -13%
